Published values of several laboratories.
Compare with care: the assays were run in different laboratories.

SMILES | target | test | conditions | Kd [µM]
Cc1cnc(-c2ccc(-c3ccc(NC(=O)Nc4c(F)cc(F)cc4F)cc3F)c3c2C(=O)NC3)[nH]1 | Dual specificity mitogen-activated protein kinase kinase 6 (MAP2K6, Homo sapiens, UniProt P52564) | binding, competition with immobilised ligand |  | 0.012
Cc1cc2nc3c(=O)[nH]c(=O)nc-3n(C[C@H](O)[C@H](O)[C@H](O)COP(=O)(O)OP(=O)(O)OC[C@H]3O[C@@H](n4cnc5c(N)ncnc54)[C@H](O)[C@@H]3O)c2cc1C | CPEB4 (Homo sapiens, UniProt Q17RY0) | binding | lysate | 0.005
NS(=O)(=O)C(F)(F)F | Carbonic anhydrase 1 (CA1, Homo sapiens, UniProt P00915) | binding, ITC | pH 6 | 0.164
NS(=O)(=O)c1ccc(C(F)(F)F)cc1 | Carbonic anhydrase 2 (CA2, Homo sapiens, UniProt P00918) | binding, ITC |  | ~0.07
FC(F)(F)c1n[nH]cc1-c1nc2ccc3[nH]ncc3c2c2c1CCCC2 | Tyrosine-protein kinase ABL1, phosphorylated (ABL1, Homo sapiens, UniProt P00519) | binding, competition with immobilised ligand |  | 7.2
COc1cc2c(Oc3ccc4[nH]c(C)cc4c3F)ccnc2cc1OCC1(N)CC1 | AMP-activated protein kinase (AMPK) alpha-1/beta-1/gamma-1 (PRKAG1/PRKAA1/PRKAB1, Homo sapiens, UniProt P54619+Q13131+Q9Y478) | binding, SPR |  | 23.5
O=C(O)c1cc(O)c2c(c1)C(=O)c1cccc(O)c1C2=O | Oxysterols receptor LXR-alpha (NR1H3, Homo sapiens, UniProt Q13133) | binding, SPR |  | 46.7
Cc1cc(Nc2cc3ncccc3c(N[C@@H]3C[C@H]4CC[C@@H](C3)N4CCC#N)n2)n[nH]1 | STE20-like serine/threonine-protein kinase (SLK, Homo sapiens, UniProt Q9H2G2) | binding, competition with immobilised ligand |  | 0.11
CC(C)C[C@H](NC(=O)[C@H](C)NC(=O)[C@@H](NC(=O)[C@H](CCCCN)NC(=O)[C@H](CC(=O)O)NC(=O)[C@H](Cc1ccc(OP(=O)(O)O)cc1)NC(=O)[C@H](C)NC(=O)[C@H](CC(N)=O)NC(=O)[C@@H]1CCCN1C(=O)[C@@H](NC(=O)[C@H](CCCNC(=N)N)NC(=O)[C@H](CCCCN)NC(=O)CCCCCNC(=O)CCCC[C@@H]1SC[C@@H]2NC(=O)N[C@@H]21)C(C)C)[C@@H](C)O)C(=O)N[C@@H](C)C(=O)N[C@@H](CC(C)C)C(=O)N[C@@H](CCC(=O)O)C(=O)O | Tyrosine-protein kinase ABL1, SH2 (ABL1, Homo sapiens, UniProt P00519) | binding, ITC |  | 85.5
CCCN1CCN(c2ccc(-c3cncc(Cl)c3N3CCC4(CCNC4=O)CC3)cc2)CC1 | Nicotinamide phosphoribosyltransferase (NAMPT, Homo sapiens, UniProt P43490) | cell-free assay | lysate | 6.42
CC#CC(=O)N1CC[C@@H](n2cc(-c3ccc(Oc4c(F)cccc4F)cc3)c3c(N)n[nH]c(=O)c32)C1 | Tyrosine-protein kinase ITK/TSK (ITK, Homo sapiens, UniProt Q08881) | binding, competition with immobilised ligand |  | > 3
